Measurements as given in the EternaBench riboswitch data.

System: MS2 coat protein
Assay: apparent Kd, MS2 coat protein; higher = weaker binding; RNA-MaP array; FMN 200 µM where present
How it was run: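 Stalled E. coli RNA polymerase transcribed the designs on Illumina sequencing-chip clusters. SNAP-549-labelled MS2 coat protein was titrated from 0.7 or 1.5 nM, doubling to 3 µM, without and then with constant ligand, in 100 mM Tris-HCl pH 7.5, 80 mM KCl, 4 mM MgCl2, BSA, DTT, yeast tRNA and Tween-20. Per-cluster binding curves were fitted to green signal normalised to red-channel RNA signal and control-cluster median Fmax. The apparent Kd is the median of the filtered fits.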

[1] = designed as: OFF switch for flavin mononucleotide, no ligand
[2] = ligand present: flavin mononucleotide, designed as: OFF switch for flavin mononucleotide
[3] = designed as: ON switch for flavin mononucleotide, no ligand
[4] = ligand present: flavin mononucleotide, designed as: ON switch for flavin mononucleotide

Sequence | apparent Kd [1] | apparent Kd [2] | apparent Kd [3] | apparent Kd [4]
AAAUAGUUAGGAUAUACAUGAGGAUCACCCAUGUGGACUGAUGGCGAUUAAUUUAGUGGUAGAAGGGACUCAAA | 43.9 nM | 49.9 nM |  | 
AAAUGAUGAGGAUAUACAUGAGGAUCACCCAUGUGUAAAAAUAAAUACACAAAAGAAAGUAGAAGGCAUCAAAA | 31.6 nM | 124 nM |  | 
AAAUGCCUGUCGAUGCUCGACAUGAGGAUCACCCAUGUAUGGCAGGAUAUGCAGAACUGACUCGUGCAGAAGGGCUAUACCUAA | 8.06 nM | 24.7 nM |  | 
AAAUUUAACGAAGGAUAUGCUUACAUGAGGAUCACCCAUGUGUGCCUUGUGAUGCUGAUUAAGUUGCAGAAGGUCGUAUACAUA | 124 nM | 414 nM |  | 
AAAUUUUGUCAAGGAUAUGUAUAAAAGAUAAGAAAACAUGAGGAUCACCCAUGUAUAUGGUGGGAACAGAAGGUGAAUAAGUAA | 185 nM | 158 nM |  | 
AAAUUUUGUCAAGGAUAUGUAUUAUUGAUUUGAAAACAUGAGGAUCACCCAUGUAUAUGGUGGGAACAGAAGGUGAAUAAGUAA | 202 nM | 236 nM |  | 
AACAAGAGGAUCACCCAUGUAACAUGAGGAUCACCCAUGUUUAAGGAUAUGUACAUGAUACAUGUACAGAAGGUGGAUUGGACU | 26.2 nM | 27.2 nM |  | 
AACAAGUGAGGAUAUGAAAAUACAACAAACAAACAUCUACAUCAGAAGGCACAUGAGGAUCACCCAUGUUAAUC | 20.9 nM | 23.2 nM |  | 
AACAGACAUGAGGAUCACCCAUGUGAAAACGUACAAGGAUAUGUGUGGAAACCGUACUAUACAGAAGGUGUCUGUC |  |  | 41.3 nM | 72.5 nM
AACAGCUCGUCAGGAUAUAUUAUCUUUUUAUGUAUUUAUGUACAUGAGGAUCACCCAUGUUGUUUGUAGAAGGGACGAGCUGAA | 30.4 nM | 26.5 nM |  | 
AACAGUACAGGAUAUACAUGAGGAUCACCCAUGUGAGAAUUAAGUGGCGUACCACUAUGUAGAAGGGUACUGGA | 103 nM | 225 nM |  | 
AACAUGGUACAGAAGGGCUAUUUAUUUAAUUAUUAUUUAGAACAGCAUAGCAGGAUAUGUUUAACAUGAGGAUCACCCAUGUAC |  |  | 71.3 nM | 14.7 nM
AACCAACAUGAGGAUCACCCAUGUUCUCAGACGUUUAGGUCACAGGAUAUUCGUGCUUGUGGGACGGAGAAGGGUGCCUCGCUG |  |  | 92.7 nM | 125 nM
AACCAGUUGGUAGGAUAUGGUACAGUACCCGUACCAGAAGGACCAACAUGAGGAUCACCCAUGUUGGAAAGUCAACAUUAAUGA | 6.51 nM | 14 nM |  | 
AACCUACAUGAGGAUCACCCAUGUGAGGAUAUAUUGGUAUGGAUGUUAUUUUGUAGAGGUAGAAGGCGCGUGAU | 15.4 nM | 15.4 nM |  | 
AACCUAUUACAGAAGGCCAGCUACAUGAGGAUCACCCAUGUCGAGUCAUGGAGGAUAUGUAGUAAUUUACACGCGGGUGAGUAC |  |  | 51.6 nM | 6.25 nM
AACGACGGAGGAUAUACACCCUGGGACUCAUCAUCCCUUAGACAUGAGGAUCACCCAUGUAGAAGGCCGGACAC | 34.9 nM | 154 nM |  | 
AACGCGUCAGGAUAUAGCGUAACUUAGGUAGUACGACCAUACUAGAAGGGACAUGAGGAUCACCCAUGUGGGUA | 232 nM | 112 nM |  | 
AACGGAAUGUAGAAGGGUGACAUGAGGAUCACCCAUGUUCACAUGCGUAUUAAAGUAUGUGAUCCACAGGAUAUACUGUCCGUG |  |  | 957 nM | 92.8 nM
AACUAAGUAUUAAUGGUGUCUGACAGAAGGCAAUAGAAUGAGACCGACAUGAGGAUCACCCAUGUUGAGGAUAUGUCUUGCUAC | 6.44 nM | 6.73 nM |  | 
AACUGACAUGAGGAUCACCCAUGUCAGGAUAUGACAUCGAAAAUAAAAUAAAUCGUUGUCAGAAGGGACAUGGG | 21.4 nM | 19.3 nM |  | 

Sequence | apparent Kd [1] | apparent Kd [2] | apparent Kd [3] | apparent Kd [4]
AACUGACAUGAGGAUCACCCAUGUCAGGAUAUGACUUCAAAAUAAAAAUAAAAUGAUGUCAGAAGGGACAUGAA | 13.3 nM | 12 nM |  | 
AACUGACGACAUCAGUUGCGUAGGCAGGAUAUACAUGAGGAUCACCCAUGUGCAUGAUGCUACGAGUAGAAGGGCCGAGGCGAU | 6.77 nM | 13.4 nM |  | 
AACUUACAUGAGGAUCACCCAUGUCAGGAUAUCGAAAUUGGCUCGCAAUUGCGAGCGACGAGAAGGGACGUUUU | 17.3 nM | 24.8 nM |  | 
AACUUGCGCACAGGAUAUCCACGGAGCGGACGUGGAGAAGGGUGACAUGAGGAUCACCCAUGUACGUAAGUCUGGAUCACUUCC |  |  | 116 nM | 42.3 nM
AAGAAACAUGAGGAUCACCCAUGUCAGGAUAUGCAGGACUGACGAAAGUCAGUCCAAAGCAGAAGGGACUAGAA | 60.7 nM | 81.8 nM |  | 
AAGAAGCACGCAGGAUAUCUCACCCAUGUAAGAAGAGAAGGGCGACAUGAGGAUCACCCAUGUCAACAUGAGGAUCACCCAUGU | 62.2 nM | 87.8 nM |  | 
AAGAAGGACGCAGGAUAUCCAGGACCUCCCGCAGGAGAAGGGCGAGACAUGAGGAUCACCCAUACAUGAGGAUCACCCAUGUAG | 17.3 nM | 18.4 nM |  | 
AAGAAGUCAGGAUAUCCAGCUCGUCACUUGCGUGAUGAGUUGGAGAAGGGACAUGAGGAUCACCCAUGUAAAGC | 47.9 nM | 45.7 nM |  | 
AAGAAGUCAGGAUAUGCUGCUCGUCACUUGCGUGAUGAGUAGCAGAAGGGACAUGAGGAUCACCCAUGUAAAGG | 164 nM | 356 nM |  | 
AAGAAGUCAGGAUAUGCUGCUCGUCACUUGCGUGAUGAGUAGCAGAAGGGACAUGAGGAUCACCCAUGUGGAAG | 111 nM | 240 nM |  | 
AAGAAGUGAGGAUAUCGAAGACUGUCGAAAAGACAGUCGAACGAGAAGGCACAUGAGGAUCACCCAUGUAAGAA | 24.1 nM | 34.5 nM |  | 
AAGACACAUGAGGAUCACCCAUGUCAAGAGAGACGAGGAUAUCUGAAAAAAAAAAAAAAAGGAGAAGGCGUGAAAA |  |  | 109 nM | 51.1 nM
AAGACUAGAGGAUAUACAUGAGGAUCACCCAUGUAACUGUCAGGUGACUGACGGAGAUGUAGAAGGCUAGUCAA | 19.6 nM | 43.2 nM |  | 
AAGAGAAGAACUGAGGAUAUCAGGGAUGGUACAUGAGGAUCACCCAUGUUGGCAAGCGAAGAAACUGAGAAGGCAGAGAAGAAGAA |  |  | 80.3 nM | 48.1 nM
AAGAGACAUCAGAAGGGAGCCCGCACGCGCGGCUCAGGAUAUGAGAUCUUAUGUAGUACGACAUGAGGAUCACCCAUGUCCGCG |  |  | 37.8 nM | 7.97 nM
AAGAGAGCAGGAUAUCGGUUUUGCGACAUGAGGAUCACCCAUGUGAGCCGAGUCCAACGCCGAGAAGGGCUAAAAU | 62.5 nM | 336 nM |  | 
AAGAUGUUAGGAUAUCGAAGGUUGUGGCAGGCGGGAAUUUGCGAGAAGGAACAUGAGGAUCACCCAUGUGAAAU | 22.3 nM | 21.8 nM |  | 
AAGCCUAAUGAGAAGGUGUGUAUAAAUUAUAUACAAGGAUAUCGGUCGAGCGUGUUGACAUGAGGAUCACCCAUGUUGAGGCUU |  |  | 10.3 nM | 6.22 nM
AAGCGAGGGACAGGAUAUGCGGCAAAACUUUCCGCAGAAGGGUCGACAUGAGGAUCACCCAUGUCCUUACGCUCCAAGUAGAGG |  |  | 189 nM | 277 nM
AAGCUCGUGUGAGGAUAUGCCGCCGUUUCGGCUGCAGAAGGUGCUACGUUACAUGAGGAUCACCCAUGUCUCUGUUGUUUCGUA |  |  | 42.6 nM | 49.7 nM
AAGCUGGUAGGAUAUGCUAGGGCGAUUAAUACGCCGAUAGUACAUGAGGAUCACCCAUGUAGAAGGGCCAGAAA | 23.6 nM | 17.8 nM |  | 
